The source made the active and inactive calls.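 Rule for the calls, unless noted: active = mean duplicate potentiation above the buffer control mean plus 5 SD of buffer wells; inactive = the rest.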
What follows are molecules tested against Potassium voltage-gated channel subfamily KQT member 2 (Rattus norvegicus) (UniProt O88943) (assay: rat KCNQ2 channel potentiation, selectivity assay for KCNQ1 potentiator project, KCNQ2-CHO-K1 cells (AID 493009;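 note: assay conditions were tuned for KCNQ1 rather than KCNQ2 modulators; signal is max minus min fluorescence divided by baseline after thallium stimulus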)). Conditions: FluxOR thallium flux fluorescence, at 10 µM; active compounds read high, scaled: buffer 0, activator control 100.
Chain of Potassium voltage-gated channel subfamily KQT member 2 (Rattus norvegicus) (O88943 whole entry, looked up): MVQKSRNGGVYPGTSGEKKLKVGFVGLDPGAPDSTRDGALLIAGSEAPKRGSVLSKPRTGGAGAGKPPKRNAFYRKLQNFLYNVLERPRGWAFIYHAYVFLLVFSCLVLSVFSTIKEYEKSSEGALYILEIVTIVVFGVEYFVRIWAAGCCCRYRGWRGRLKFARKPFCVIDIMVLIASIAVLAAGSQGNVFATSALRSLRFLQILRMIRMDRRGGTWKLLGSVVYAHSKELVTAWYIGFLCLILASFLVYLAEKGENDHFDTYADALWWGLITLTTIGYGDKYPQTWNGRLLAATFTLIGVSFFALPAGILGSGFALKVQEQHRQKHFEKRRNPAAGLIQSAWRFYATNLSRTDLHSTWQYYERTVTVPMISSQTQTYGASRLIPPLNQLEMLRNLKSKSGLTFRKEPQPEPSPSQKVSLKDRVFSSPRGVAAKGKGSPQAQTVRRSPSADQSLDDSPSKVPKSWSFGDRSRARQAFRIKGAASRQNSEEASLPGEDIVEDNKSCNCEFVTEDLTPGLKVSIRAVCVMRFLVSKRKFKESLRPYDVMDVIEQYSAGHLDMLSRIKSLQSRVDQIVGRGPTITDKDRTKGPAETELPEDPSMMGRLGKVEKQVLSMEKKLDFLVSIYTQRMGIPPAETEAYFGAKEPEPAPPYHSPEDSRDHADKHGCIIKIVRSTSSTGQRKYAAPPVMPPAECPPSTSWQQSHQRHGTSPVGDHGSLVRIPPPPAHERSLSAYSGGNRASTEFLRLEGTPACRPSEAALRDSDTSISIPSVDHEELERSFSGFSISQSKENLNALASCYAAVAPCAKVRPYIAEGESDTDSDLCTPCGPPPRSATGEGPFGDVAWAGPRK
In the case of CC(=O)c1c(-c2ccccc2)c2cc([N+](=O)[O-])ccc2[nH]c1=O, the outcome is reported as “inactive”. In the case of CC(C)Cn1c(=S)[nH]c2cc(Cl)ccc21, the potentiation is reported as 225% (active). O=C(Nn1c(Cc2cccs2)nc2ccccc2c1=O)c1cccs1 was tested, and the outcome was “inactive”. COc1ccc(Cl)cc1N(C)C(=O)CCNC(=O)Cn1cnc2ccccc2c1=O was tested, and the potentiation was 157% (active). With C=CCC(=O)N1CCC(n2nccc2NC(=O)CCOc2ccccc2)CC1 the outcome was “inactive”. In the case of Cc1[nH]c(-c2ccccn2)nc(=S)c1Cl, the potentiation is reported as 262% (active). In the case of CC1=NN(C(N)=S)C(=O)C1N=Nc1cccc(Cl)c1C (stereo not drawn), the potentiation is reported as 1230% (active). For COc1cccc(OCC(=O)NNC(=O)C(=O)Nc2cccc(C)c2)c1, the potentiation was 224% (active). In the case of COc1ccc(CCN2CC(C(=O)Nc3ccc4c(c3)OCO4)CC2=O)cc1OC (stereo not drawn), the potentiation is reported as 158% (active). With COC(=O)c1sc(NC(=S)NC(=O)c2ccc(C)cc2)nc1C the potentiation was 188% (active). For COC(=O)C1=C(C(=O)OC)[C@@H]2N(C)c3ccccc3[C@@]23C[C@@H](C(=O)OC)N(C(=O)c2ccc(Br)cc2)C3=N1, the potentiation was 204% (active). O=C(NC(=S)N1CCN(c2ccc(Cl)cc2[N+](=O)[O-])CC1)c1cccs1 was tested, and the potentiation was 244% (active). Cc1c(C(=O)NC(=S)NCc2cccnc2)oc2ccccc12 was tested, and the outcome was “inactive”. In the case of Cc1cccc(NC(=O)Nc2ccc(OCc3ccccc3)cc2)n1, the outcome is reported as “inactive”. With COc1cccc(N=Nc2ccc3cccnc3c2O)c1 the potentiation was 162% (active). With COc1ccc(Nc2nc(-c3sc(C)nc3C)cs2)c(OC)c1 the outcome was “inactive”. For O=c1c2cccnc2[nH]c(=S)n1CCC1=CCCCC1, the potentiation was 229% (active). For Cc1ccc(-c2cc(-c3n[nH]c(=S)o3)c3ccccc3n2)cc1, the potentiation was 512% (active). In the case of COC(=O)c1ccc(CSc2ncnc3sc(C)c(C)c23)o1, the potentiation is reported as 163% (active). In the case of Cc1ccc(CSc2nc3ccccc3c(=O)n2CCCC(=O)NCc2ccco2)cc1, the outcome is reported as “inactive”. In the case of CCc1ccc(S(=O)(=O)NC(=S)NC2CCCCC2)cc1, the potentiation is reported as 312% (active). With COc1ccc(OCC(=O)Nc2cccc(C(C)=O)c2)cc1 the outcome was “inactive”. For O=C(O)C(c1ccccc1)N1C(=O)/C(=C\c2ccc(-c3ccc(Br)cc3)o2)SC1=S (stereo not drawn), the outcome was “inactive”. O=C(COC(=O)c1cc(NS(=O)(=O)c2cccs2)ccc1O)Nc1cc(Cl)ccc1Cl was tested, and the outcome was “inactive”. With Cc1cccc(CS(=O)(=O)c2ncc(CO)n2C)c1 the outcome was “inactive”. For CCOC(=O)c1sc(NC(=O)c2ccncc2)nc1C, the potentiation was 166% (active). With CC1(C)CC2CC(C)(CN2C(=S)NC(=O)c2ccccc2Cl)C1 (stereo not drawn) the potentiation was 426% (active). CCCCn1c(=O)nc2n(-c3ccccc3C)c3ccccc3cc-2c1=O was tested, and the outcome was “inactive”. With CCCCn1c(NS(=O)(=O)c2ccc(C)cc2)c(S(=O)(=O)c2ccccc2)c2nc3ccccc3nc21 the outcome was “inactive”. For Cc1ccc(S(=O)(=O)Nc2cc(C(F)(F)F)ccc2N2CCOCC2)c(C)c1, the outcome was “inactive”. COCCCN=C1NN=C(c2cc(C)n(-c3ccccc3F)c2C)CS1 was tested, and the outcome was “inactive”. O=C(NC(=S)N1CCCc2ccccc21)c1ccc(Br)cc1 was tested, and the potentiation was 300% (active). For Cc1nn(C)c(C(=O)NC(=S)Nc2ccc([N+](=O)[O-])cc2)c1Cl, the potentiation was 196% (active). CC1(C)CC(N2CCOCC2)=CC(=[N+]2CCOCC2)C1 was tested, and the outcome was “inactive”. For CCc1ccc2nc(N(CCCN(C)C)C(=O)c3ccc(S(=O)(=O)N4CCCc5ccccc54)cc3)sc2c1, the outcome was “inactive”. With Cn1c(O)c(N=Nc2nc(-c3ccccc3)cs2)c2ccccc21 the potentiation was 677% (active). For CS(=O)(=O)N1CCN(Cc2ccc(C(F)(F)F)cc2)CC1, the outcome was “inactive”. CCOC(=O)/C(C)=N/NC(=O)c1ccc([N+](=O)[O-])cc1 was tested, and the potentiation was 349% (active). With COC(=O)c1ccc(NC(=S)NC(=O)c2c(Cl)cnn2C)cc1 the outcome was “inactive”.

Each molecule was assayed against Potassium voltage-gated channel subfamily KQT member 1 (Homo sapiens) (UniProt P51787) (assay: KCNQ1 channel current potentiators, confirmation, orthogonal assay for KCNQ1 potentiator project, IonWorks patch clamp, KCNQ1-CHO cells (AID 493184;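 active = current rise at least 3 SD above the untreated control mean in each of two repeat wells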;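 for current potentiation: percent change of the same well's current before compound addition so 0% = no change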)). Conditions: automated patch clamp current, at 10 µM; active compounds read high.
Chain of Potassium voltage-gated channel subfamily KQT member 1 (Homo sapiens) (P51787 whole entry, looked up): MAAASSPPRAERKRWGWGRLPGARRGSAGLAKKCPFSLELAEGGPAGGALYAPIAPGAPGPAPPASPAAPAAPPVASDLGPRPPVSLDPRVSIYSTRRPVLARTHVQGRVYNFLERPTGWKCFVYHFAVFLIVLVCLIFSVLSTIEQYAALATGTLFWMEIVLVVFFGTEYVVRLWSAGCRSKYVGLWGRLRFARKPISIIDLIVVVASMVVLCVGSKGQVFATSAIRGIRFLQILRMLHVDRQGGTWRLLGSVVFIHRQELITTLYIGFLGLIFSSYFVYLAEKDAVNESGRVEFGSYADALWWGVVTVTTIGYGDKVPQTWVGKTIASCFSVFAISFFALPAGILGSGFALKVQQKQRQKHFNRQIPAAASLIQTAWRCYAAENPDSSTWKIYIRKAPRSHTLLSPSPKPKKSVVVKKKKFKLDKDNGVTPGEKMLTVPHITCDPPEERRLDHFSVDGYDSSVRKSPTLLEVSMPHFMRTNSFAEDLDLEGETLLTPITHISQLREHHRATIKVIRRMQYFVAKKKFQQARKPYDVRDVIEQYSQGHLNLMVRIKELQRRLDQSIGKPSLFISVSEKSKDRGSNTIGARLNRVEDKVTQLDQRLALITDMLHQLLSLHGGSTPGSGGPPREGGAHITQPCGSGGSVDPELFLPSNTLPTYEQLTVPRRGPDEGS
In short: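 Read-out: Percent current increase versus pre-compound level | Assay system: CHO cells carrying KCNQ1 | Measured by: Automated perforated-patch electrophysiology | Medium: External bath solution at pH 7.4 | Dosing: One dose, 10 µM final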
In the case of CC(=O)c1c(-c2ccccc2)c2cc([N+](=O)[O-])ccc2[nH]c1=O, the outcome is reported as “inactive”. CC(C)Cn1c(=S)[nH]c2cc(Cl)ccc21 was tested, and the outcome was “inactive”. For O=C(Nn1c(Cc2cccs2)nc2ccccc2c1=O)c1cccs1, the outcome was “inactive”. In the case of COc1ccc(Cl)cc1N(C)C(=O)CCNC(=O)Cn1cnc2ccccc2c1=O, the outcome is reported as “inactive”. With C=CCC(=O)N1CCC(n2nccc2NC(=O)CCOc2ccccc2)CC1 the outcome was “inactive”. Cc1[nH]c(-c2ccccn2)nc(=S)c1Cl was tested, and the outcome was “inactive”. In the case of CC1=NN(C(N)=S)C(=O)C1N=Nc1cccc(Cl)c1C (stereo not drawn), the outcome is reported as “inactive”. In the case of COc1cccc(OCC(=O)NNC(=O)C(=O)Nc2cccc(C)c2)c1, the outcome is reported as “inactive”. COc1ccc(CCN2CC(C(=O)Nc3ccc4c(c3)OCO4)CC2=O)cc1OC (stereo not drawn) was tested, and the outcome was “inactive”. With COC(=O)c1sc(NC(=S)NC(=O)c2ccc(C)cc2)nc1C the outcome was “inactive”. COC(=O)C1=C(C(=O)OC)[C@@H]2N(C)c3ccccc3[C@@]23C[C@@H](C(=O)OC)N(C(=O)c2ccc(Br)cc2)C3=N1 was tested, and the outcome was “inactive”. In the case of O=C(NC(=S)N1CCN(c2ccc(Cl)cc2[N+](=O)[O-])CC1)c1cccs1, the outcome is reported as “inactive”. Cc1c(C(=O)NC(=S)NCc2cccnc2)oc2ccccc12 was tested, and the outcome was “inactive”. For Cc1cccc(NC(=O)Nc2ccc(OCc3ccccc3)cc2)n1, the outcome was “inactive”. With COc1cccc(N=Nc2ccc3cccnc3c2O)c1 the outcome was “inactive”. COc1ccc(Nc2nc(-c3sc(C)nc3C)cs2)c(OC)c1 was tested, and the outcome was “inactive”. With O=c1c2cccnc2[nH]c(=S)n1CCC1=CCCCC1 the outcome was “inactive”. For Cc1ccc(-c2cc(-c3n[nH]c(=S)o3)c3ccccc3n2)cc1, the current potentiation was 18.8% (active). For COC(=O)c1ccc(CSc2ncnc3sc(C)c(C)c23)o1, the outcome was “inactive”. For Cc1ccc(CSc2nc3ccccc3c(=O)n2CCCC(=O)NCc2ccco2)cc1, the outcome was “inactive”. In the case of CCc1ccc(S(=O)(=O)NC(=S)NC2CCCCC2)cc1, the outcome is reported as “inactive”. COc1ccc(OCC(=O)Nc2cccc(C(C)=O)c2)cc1 was tested, and the outcome was “inactive”. For O=C(O)C(c1ccccc1)N1C(=O)/C(=C\c2ccc(-c3ccc(Br)cc3)o2)SC1=S (stereo not drawn), the current potentiation was 15% (active). In the case of O=C(COC(=O)c1cc(NS(=O)(=O)c2cccs2)ccc1O)Nc1cc(Cl)ccc1Cl, the outcome is reported as “inactive”. For Cc1cccc(CS(=O)(=O)c2ncc(CO)n2C)c1, the outcome was “inactive”. With CCOC(=O)c1sc(NC(=O)c2ccncc2)nc1C the outcome was “inactive”. For CC1(C)CC2CC(C)(CN2C(=S)NC(=O)c2ccccc2Cl)C1 (stereo not drawn), the outcome was “inactive”. In the case of CCCCn1c(=O)nc2n(-c3ccccc3C)c3ccccc3cc-2c1=O, the outcome is reported as “inactive”. For CCCCn1c(NS(=O)(=O)c2ccc(C)cc2)c(S(=O)(=O)c2ccccc2)c2nc3ccccc3nc21, the outcome was “inactive”. Cc1ccc(S(=O)(=O)Nc2cc(C(F)(F)F)ccc2N2CCOCC2)c(C)c1 was tested, and the outcome was “inactive”. In the case of COCCCN=C1NN=C(c2cc(C)n(-c3ccccc3F)c2C)CS1, the outcome is reported as “inactive”. O=C(NC(=S)N1CCCc2ccccc21)c1ccc(Br)cc1 was tested, and the outcome was “inactive”. In the case of Cc1nn(C)c(C(=O)NC(=S)Nc2ccc([N+](=O)[O-])cc2)c1Cl, the outcome is reported as “inactive”. In the case of CC1(C)CC(N2CCOCC2)=CC(=[N+]2CCOCC2)C1, the outcome is reported as “inactive”. CCc1ccc2nc(N(CCCN(C)C)C(=O)c3ccc(S(=O)(=O)N4CCCc5ccccc54)cc3)sc2c1 was tested, and the outcome was “inactive”. Cn1c(O)c(N=Nc2nc(-c3ccccc3)cs2)c2ccccc21 was tested, and the outcome was “inactive”. For CS(=O)(=O)N1CCN(Cc2ccc(C(F)(F)F)cc2)CC1, the outcome was “inactive”. With CCOC(=O)/C(C)=N/NC(=O)c1ccc([N+](=O)[O-])cc1 the outcome was “inactive”. For COC(=O)c1ccc(NC(=S)NC(=O)c2c(Cl)cnn2C)cc1, the outcome was “inactive”.

Reference: PubChem BioAssay
